Test results published in ChEMBL document CHEMBL1132697, “Dual inhibition of phosphodiesterase 4 and matrix metalloproteinases by an (arylsulfonyl)hydroxamic acid template” (J Med Chem, 1999).

target: Stromelysin-1 (Homo sapiens, UniProt P08254); experiment: Inhibition of matrix metalloprotease-3 (MMP-3), stromelysin-1
In short: (§1)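 Recombinant human enzymes (MMP-1, MMP-2, MMP-3) were used as the source for the inhibition measurements.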

Chain of Stromelysin-1 (P08254 whole entry): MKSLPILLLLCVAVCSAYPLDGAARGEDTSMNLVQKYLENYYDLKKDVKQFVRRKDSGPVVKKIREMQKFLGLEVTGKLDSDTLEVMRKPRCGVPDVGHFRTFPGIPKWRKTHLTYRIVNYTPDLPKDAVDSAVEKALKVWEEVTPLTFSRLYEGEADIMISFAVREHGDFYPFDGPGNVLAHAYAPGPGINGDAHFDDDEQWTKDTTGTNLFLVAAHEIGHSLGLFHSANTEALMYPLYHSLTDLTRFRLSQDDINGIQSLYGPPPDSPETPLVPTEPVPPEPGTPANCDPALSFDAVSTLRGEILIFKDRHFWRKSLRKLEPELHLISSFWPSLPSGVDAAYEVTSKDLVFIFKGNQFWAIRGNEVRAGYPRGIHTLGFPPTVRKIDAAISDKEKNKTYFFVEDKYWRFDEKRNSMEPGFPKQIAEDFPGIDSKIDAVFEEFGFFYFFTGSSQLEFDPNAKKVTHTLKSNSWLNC

Structure (SMILES)	Ki [nM]
COc1ccc(S(=O)(=O)C(CCCCc2ccccc2)C(C)C(=O)NO)cc1 (centres undefined)	600
COc1ccc(S(=O)(=O)C(CCCc2ccccc2)CC(=O)NO)cc1 (centres undefined)	600
COc1ccc(S(=O)(=O)C(C)(CCCCc2ccccc2)CC(=O)NO)cc1 (centres undefined)	1000
COc1ccc(S(=O)(=O)C(CCc2ccccc2)CC(=O)NO)cc1 (centres undefined)	200
COc1ccc(S(=O)(=O)C(CCCCc2ccccc2)CC(=O)NO)cc1 (centres undefined)	700
COc1ccc(S(=O)(=O)C(CC(=O)NO)Cc2ccccc2)cc1 (centres undefined)	300
COc1ccc(S(=O)(=O)C(CCCCc2ccccc2)CC(=O)NO)cc1OC (centres undefined)	> 10000
COc1ccc(S(=O)(=O)[C@H](CCCCc2ccccc2)[C@@H](C)C(=O)NO)cc1	500

target: 72 kDa type IV collagenase (Homo sapiens, UniProt P08253); experiment: Inhibition of matrix metalloprotease-2 (MMP-2), gelatinase-A; in short: as §1
Sequence (P08253 whole entry): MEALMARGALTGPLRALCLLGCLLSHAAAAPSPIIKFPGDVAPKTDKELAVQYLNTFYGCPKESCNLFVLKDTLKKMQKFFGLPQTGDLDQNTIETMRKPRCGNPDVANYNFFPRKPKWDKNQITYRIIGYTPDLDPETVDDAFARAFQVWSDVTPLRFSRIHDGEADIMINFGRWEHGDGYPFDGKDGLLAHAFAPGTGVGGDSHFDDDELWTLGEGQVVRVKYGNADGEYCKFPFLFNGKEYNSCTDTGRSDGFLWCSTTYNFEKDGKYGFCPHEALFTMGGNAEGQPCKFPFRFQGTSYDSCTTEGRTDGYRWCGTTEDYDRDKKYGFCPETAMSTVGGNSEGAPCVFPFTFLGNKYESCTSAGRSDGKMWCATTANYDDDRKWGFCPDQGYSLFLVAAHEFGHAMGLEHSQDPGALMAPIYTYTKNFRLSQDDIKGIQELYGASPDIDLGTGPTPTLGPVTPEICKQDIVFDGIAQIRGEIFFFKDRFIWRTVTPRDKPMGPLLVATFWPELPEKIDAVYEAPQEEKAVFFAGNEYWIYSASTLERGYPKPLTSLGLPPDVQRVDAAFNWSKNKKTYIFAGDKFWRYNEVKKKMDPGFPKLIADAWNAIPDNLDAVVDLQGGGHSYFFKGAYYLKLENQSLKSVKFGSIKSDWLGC

Structure (SMILES)	Ki [nM]
COc1ccc(S(=O)(=O)C(CCCCc2ccccc2)C(C)C(=O)NO)cc1 (centres undefined)	60
COc1ccc(S(=O)(=O)C(CCCc2ccccc2)CC(=O)NO)cc1 (centres undefined)	50
COc1ccc(S(=O)(=O)C(C)(CCCCc2ccccc2)CC(=O)NO)cc1 (centres undefined)	50
COc1ccc(S(=O)(=O)C(CCc2ccccc2)CC(=O)NO)cc1 (centres undefined)	30
COc1ccc(S(=O)(=O)C(CCCCc2ccccc2)CC(=O)NO)cc1 (centres undefined)	20
COc1ccc(S(=O)(=O)C(CC(=O)NO)Cc2ccccc2)cc1 (centres undefined)	20
COc1ccc(S(=O)(=O)C(CCCCc2ccccc2)CC(=O)NO)cc1OC (centres undefined)	> 10000
COc1ccc(S(=O)(=O)[C@H](CCCCc2ccccc2)[C@@H](C)C(=O)NO)cc1	10

target: T1, Interstitial collagenase (Homo sapiens, UniProt P03956); experiment: Inhibition of matrix metalloprotease-1 (MMP-1), fibroblast collagenase.; in short: as §1
T1 sequence (P03956 whole entry): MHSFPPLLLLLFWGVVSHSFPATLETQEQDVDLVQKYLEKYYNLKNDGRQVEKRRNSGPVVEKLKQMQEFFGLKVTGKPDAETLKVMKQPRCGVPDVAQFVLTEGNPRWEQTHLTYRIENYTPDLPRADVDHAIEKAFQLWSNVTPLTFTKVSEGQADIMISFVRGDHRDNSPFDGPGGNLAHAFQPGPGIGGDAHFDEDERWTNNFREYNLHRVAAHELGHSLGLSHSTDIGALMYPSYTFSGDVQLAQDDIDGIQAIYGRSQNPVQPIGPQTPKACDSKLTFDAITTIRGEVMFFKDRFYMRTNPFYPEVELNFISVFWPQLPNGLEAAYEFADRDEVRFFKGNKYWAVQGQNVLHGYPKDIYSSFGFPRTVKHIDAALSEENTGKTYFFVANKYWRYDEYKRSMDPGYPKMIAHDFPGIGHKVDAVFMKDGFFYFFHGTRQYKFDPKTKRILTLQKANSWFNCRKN

Structure (SMILES)	Ki [nM]
COc1ccc(S(=O)(=O)C(CCCCc2ccccc2)C(C)C(=O)NO)cc1 (centres undefined)	2000
COc1ccc(S(=O)(=O)C(CCCc2ccccc2)CC(=O)NO)cc1 (centres undefined)	2000
COc1ccc(S(=O)(=O)C(C)(CCCCc2ccccc2)CC(=O)NO)cc1 (centres undefined)	2000
COc1ccc(S(=O)(=O)C(CCc2ccccc2)CC(=O)NO)cc1 (centres undefined)	4000
COc1ccc(S(=O)(=O)C(CCCCc2ccccc2)CC(=O)NO)cc1 (centres undefined)	5000
COc1ccc(S(=O)(=O)C(CC(=O)NO)Cc2ccccc2)cc1 (centres undefined)	1000
COc1ccc(S(=O)(=O)C(CCCCc2ccccc2)CC(=O)NO)cc1OC (centres undefined)	> 10000
COc1ccc(S(=O)(=O)[C@H](CCCCc2ccccc2)[C@@H](C)C(=O)NO)cc1	2000
